In ChEMBL document CHEMBL1153017 (Bioorg Med Chem, 2009):
Blank lines part the entries; values can stand above or below the compound they belong to.

Legend:
[1] = Chemical stability in HCl buffer of pH 1.2 simulating gastric fluid; type: physicochemical; settings: simulated gi fluid
Procedure, shortened: (§1)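 Hydrolysis run in pH 1.2 HCl buffer or pH 7.4 phosphate buffer, each with 1% Tween 20 and ionic strength 0.2 (KCl). Started by adding 200 µL of a 3 mg/mL methanol or acetonitrile stock to 9.8 mL of prewarmed buffer, held at 37 °C. Aliquots (20 µL) taken over time; remaining ester measured by HPLC.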

[2] = species on record: Homo sapiens; experiment: Stability in human plasma assessed as hydrolysis half life
[3] = Chemical stability in phosphate buffer of pH 7.4 simulating intestinal fluid; type: physicochemical; settings: simulated gi fluid; procedure, shortened: as §1
[4] = test system: Rattus norvegicus; experiment: Gastrointestinal toxicity in Wistar rat assessed as complete damage of mucosal layer and ulceration of submucosal cells at dose equivalent to 150 mg/kg of ibuprofen, po after 24 hrs by electron microscopy; type: organism-based, Submucosa; set-up: dose 150 mg/kg, route oral; settings: in vivo
Procedure, shortened: (§2)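 Male Wistar rats (150–200 g), three per group, fasted 12 h with water available. Given a daily oral dose in 0.5% CMC (1 mL suspension) for four successive days; control group got vehicle. Food withheld until 24 h after the last dose, then rats killed. Stomachs opened along the greater curvature, rinsed in saline, and random specimens examined by scanning electron microscopy after glutaraldehyde/osmium fixation, ethanol dehydration and amyl acetate.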

[5] = test system: Rattus norvegicus; experiment: Antiinflammatory activity in Wistar rat assessed as inhibition of carrageenan-induced paw edema at 150 mg/kg, po administered 30 mins before carrageenan challenge measured after 1 hr; type: functional
Procedure, shortened: (§3)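 Rats dosed orally with a suspension in 0.5% w/v aqueous carboxymethyl cellulose; controls got vehicle alone. 30 min later, 0.1 mL of fresh 1% carrageenan in normal saline injected subplantar into the right hind paw. Paw thickness measured by skin caliper at 0.5, 1, 2, 3, 4 and 5 h. % edema inhibition = [(VR−VL)control − (VR−VL)treated]/(VR−VL)control × 100. Values are means ± SEM.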

[6] = test system: Rattus norvegicus; experiment: Antiinflammatory activity in Wistar rat assessed as inhibition of carrageenan-induced paw edema at 150 mg/kg, po administered 30 mins before carrageenan challenge measured after 3 hrs; type: functional; procedure, shortened: as §3
[7] = test system: Rattus norvegicus; experiment: Gastrointestinal toxicity in Wistar rat assessed as complete damage of mucosal layer and ulceration of submucosal cells at 150 mg/kg, po after 24 hrs by electron microscopy; type: organism-based, Submucosa; set-up: dose 150 mg/kg, route oral; settings: in vivo; procedure, shortened: as §2
[8] = test system: Rattus norvegicus; experiment: Antiinflammatory activity in Wistar rat assessed as inhibition of carrageenan-induced paw edema at 150 mg/kg, po administered 30 mins before carrageenan challenge measured after 5 hrs; type: functional; procedure, shortened: as §3
[9] = test system: Rattus norvegicus; experiment: Antiinflammatory activity in Wistar rat assessed as inhibition of carrageenan-induced paw edema at 150 mg/kg, po administered 30 mins before carrageenan challenge measured after 4 hrs; type: functional; procedure, shortened: as §3
[10] = test system: Rattus norvegicus; experiment: Antiinflammatory activity in Wistar rat assessed as inhibition of carrageenan-induced paw edema at 150 mg/kg, po administered 30 mins before carrageenan challenge measured after 2 hrs; type: functional; procedure, shortened: as §3
[11] = test system: Rattus norvegicus; experiment: Antiinflammatory activity in Wistar rat assessed as inhibition of carrageenan-induced paw edema at 150 mg/kg, po administered 30 mins before carrageenan challenge measured after 0.5 hrs; type: functional; procedure, shortened: as §3
[12] = test system: Rattus norvegicus; experiment: Antiinflammatory activity in Wistar rat assessed as inhibition of carrageenan-induced paw edema at 20 mg/kg, po administered 30 mins before carrageenan challenge measured after 3 hrs; type: functional; procedure, shortened: as §3
[13] = test system: Rattus norvegicus; experiment: Antiinflammatory activity in Wistar rat assessed as inhibition of carrageenan-induced paw edema at 20 mg/kg, po administered 30 mins before carrageenan challenge measured after 1 hr; type: functional; procedure, shortened: as §3
[14] = test system: Rattus norvegicus; experiment: Antiinflammatory activity in Wistar rat assessed as inhibition of carrageenan-induced paw edema at 20 mg/kg, po administered 30 mins before carrageenan challenge measured after 0.5 hrs; type: functional; procedure, shortened: as §3
[15] = test system: Rattus norvegicus; experiment: Antiinflammatory activity in Wistar rat assessed as inhibition of carrageenan-induced paw edema at 20 mg/kg, po administered 30 mins before carrageenan challenge measured after 2 hrs; type: functional; procedure, shortened: as §3
[16] = test system: Rattus norvegicus; experiment: Antiinflammatory activity in Wistar rat assessed as inhibition of carrageenan-induced paw edema at 20 mg/kg, po administered 30 mins before carrageenan challenge measured after 5 hrs; type: functional; procedure, shortened: as §3
[17] = test system: Rattus norvegicus; experiment: Antiinflammatory activity in Wistar rat assessed as inhibition of carrageenan-induced paw edema at 20 mg/kg, po administered 30 mins before carrageenan challenge measured after 4 hrs; type: functional; procedure, shortened: as §3
[18] = species on record: Rattus norvegicus; experiment: animal or person; settings: Wistar, po, read-out: INH
[19] = species on record: Rattus norvegicus; experiment: animal or person; settings: Wistar, po, read-out: INH; remark: listed apart in the source
[20] = species on record: Rattus norvegicus; experiment: animal or person; settings: Wistar, po, read-out: INH; remark: listed apart in the source
[21] = species on record: Rattus norvegicus; experiment: animal or person; settings: Wistar, po, read-out: INH; remark: listed apart in the source
[22] = species on record: Rattus norvegicus; experiment: animal or person; settings: Wistar, po, read-out: INH; remark: listed apart in the source
[23] = species on record: Rattus norvegicus; experiment: animal or person; settings: Wistar, po, read-out: INH; remark: listed apart in the source

Stability [1]: Stable
half-life [2]: 34 min
Stability [3]: 1 days
SMILES: COc1ccc2cc(C(C)C(=O)OCn3c(=O)oc4ccc(Cl)cc43)ccc2c1 (stereo not drawn)

Stability [1]: Stable
half-life [2]: 37 min
Stability [3]: 1 days
SMILES: CC(C)Cc1ccc(C(C)C(=O)OCn2c(=O)oc3ccc(Cl)cc32)cc1 (stereo not drawn)
Activity [4]: Non-toxic

Stability [1]: Stable
Stability [3]: 1 days
SMILES: Cc1cccc(Nc2ccccc2C(=O)OCn2c(=O)oc3ccc(Cl)cc32)c1C

SMILES: CC(C)Cc1ccc(C(C)C(=O)O)cc1 (stereo not drawn) [IBUPROFEN]
inhibition in vivo at 150 mg/kg [5]: 16.7%
inhibition in vivo at 150 mg/kg [6]: 62.5%
Activity [7]: Toxic
inhibition in vivo at 150 mg/kg [8]: 41.7%
inhibition in vivo at 150 mg/kg [9]: 50%
inhibition in vivo at 150 mg/kg [10]: 45.8%
inhibition in vivo at 150 mg/kg [11]: 16.7%

SMILES: Cc1cccc(Nc2ccccc2C(=O)O)c1C [MEFENAMIC ACID]
inhibition in vivo at 20 mg/kg [12]: 41.7%
inhibition in vivo at 20 mg/kg [13]: 18.3%
inhibition in vivo at 20 mg/kg [14]: 16.7%
inhibition in vivo at 20 mg/kg [15]: 33.3%
inhibition in vivo at 20 mg/kg [16]: 33.3%
inhibition in vivo at 20 mg/kg [17]: 45.8%

SMILES: COc1ccc2cc([C@H](C)C(=O)O)ccc2c1 [NAPROXEN]
inhibition in vivo at 40 mg/kg [18]: 9.4%
inhibition in vivo at 40 mg/kg [19]: 37.5%
inhibition in vivo at 40 mg/kg [20]: 18.8%
inhibition in vivo at 40 mg/kg [21]: 28.1%
inhibition in vivo at 40 mg/kg [22]: 16.3%
inhibition in vivo at 40 mg/kg [23]: 46.9%
